# B2AR ag: human beta-2 adrenergic receptor agonism by FAP; P07550; Am2.2-beta2AR cells, FAP receptor internalization, flow cytometry; response, % (test concentration not listed); 340,000 tested, 0.43% active;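 active means response above a set limit, near 3 SD of response in nonfluorescent compounds, cut at about 42% in these data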
# TAAR1 antagonist: human TAAR1 antagonism | CHO RD-HGA16 TAAR1, Fluo-8 calcium fluorescence, antagonist | 360,000 tested, 1.5% active | inhibition, % at 3 µM;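 active means inhibition above a per-plate cutoff, the mean inhibition of test compounds on that plate plus 3 SD, cut at about 49% in these data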;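 further: 0% = DMSO plus EC80 beta-PEA response and 100% = DMSO alone without agonist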
# Target sequence (Q96RJ0 whole entry, looked up): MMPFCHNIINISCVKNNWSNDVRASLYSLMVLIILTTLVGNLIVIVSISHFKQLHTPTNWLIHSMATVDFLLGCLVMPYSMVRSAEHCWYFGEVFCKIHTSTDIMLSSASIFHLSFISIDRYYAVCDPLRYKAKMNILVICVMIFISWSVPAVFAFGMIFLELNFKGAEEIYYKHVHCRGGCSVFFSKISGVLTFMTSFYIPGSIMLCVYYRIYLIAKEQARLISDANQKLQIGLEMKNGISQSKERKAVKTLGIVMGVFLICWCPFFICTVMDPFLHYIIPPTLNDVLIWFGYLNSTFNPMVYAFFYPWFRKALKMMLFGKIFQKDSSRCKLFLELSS
#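 Material: RD-HGA16 CHO cells with stable hTAAR1 and Gα16; Dosing: single nominal final test compound concentration of 3 µM; Schedule: seeding 17-24 h prior, 75-min 37 °C, 30-min RT dye loading; Detection: kinetic Fluo-8 calcium fluorescence measurement; Measure: % inhibition from peak post-agonist over basal fluorescence ratio; Benchmarks: vehicle and agonist controls.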
# HTR2A ag: mouse HTR2A agonism via beta-arrestin recruitment; P35363; CHO-K1 mHTR2A beta-arrestin complementation, luminescence; percent of 30 µM serotonin response; activation, % at 7.6 µM; 360,000 tested, 0.66% active; AID 624169;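 active means activation above a run cutoff, the mean activation of all tested compounds plus 3 SD, cut at about 14% in these data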;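 further: 0% = plate median of compound wells and 100% = 30 µM serotonin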
# MC4R barr agon: agonists of human melanocortin 4 receptor (MC4R) beta-arrestin | activation, % at 8.9 µM | U2OS MC4R beta-arrestin complementation, luminescence; percent of melanotan II response, DMSO zero | 360,000 tested, 0.98% active;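 active means activation above a per-plate cutoff, the mean activation of sample wells on that plate plus 3 SD, cut at about 8% in these data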
# Target sequence (P32245 whole entry, looked up): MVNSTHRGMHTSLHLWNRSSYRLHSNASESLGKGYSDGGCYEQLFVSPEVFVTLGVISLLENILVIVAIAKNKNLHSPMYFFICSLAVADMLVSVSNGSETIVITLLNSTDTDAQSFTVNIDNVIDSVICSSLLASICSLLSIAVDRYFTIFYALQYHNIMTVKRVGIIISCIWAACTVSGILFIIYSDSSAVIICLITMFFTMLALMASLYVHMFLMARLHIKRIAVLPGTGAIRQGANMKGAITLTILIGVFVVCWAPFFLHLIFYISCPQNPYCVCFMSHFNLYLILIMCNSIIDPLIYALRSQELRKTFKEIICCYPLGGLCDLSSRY
# TAAR1 agonist: agonists of human TAAR1. Q96RJ0. CHO RD-HGA16 TAAR1, Fluo-8 calcium fluorescence; vehicle wells 0%, saturating PEA agonist 100%. activation, % at 3 µM. 360,000 tested, 0.99% active;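 active means activation above the mean activation of all test compounds in the run plus 3 SD, cut at about 38% in these data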
#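 Test system: RD-HGA16 (CHO) cells co-expressing Gα16 and hTAAR1 | Doses: Single dose, 3 µM | Schedule: 17-24 h seeding, 75 min 37 °C dye, 30 min RT | Evaluation: % activation from peak over basal fluorescence ratio, DMSO-to-PEA scaled | Technique: Kinetic Fluo-8 calcium fluorescence | Benchmarks: Low control DMSO, high control PEA (EC100)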
# MC4R antag cAMP: antagonists of human melanocortin 4 receptor (MC4R). MC4R-expressing cells, MTII-stimulated cAMP, LANCE TR-FRET. inhibition, % at 6.5 µM. 360,000 tested, 0.48% active. P32245;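 active means inhibition above its plate's cutoff, the mean of tested wells on that plate plus 3 SD, cut at about 29% in these data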;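 further: 0% = Melanotan II alone and 100% = Melanotan II plus saturating MCL0020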
#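 Assay system: human MC4R-expressing U2OS cells; reagent: Melanotan II stimulation of cells; dosing: 6.5 µM single dose; timing: compound 30 min, challenge 1 h, detection 1 h; signal: TR-FRET cAMP assay; replicates: one well per compound, no replicates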
# OPRM1 ag: OPRM1 agonism in mouse HTR2A counterscreen; activation, % at 9.3 µM; shares compounds with HTR2A ag; U2OS OPRM1 beta-arrestin PathHunter, luminescence; DMSO 0%, DAMGO 9.3 µM 100%; 2,300 tested, 5.3% active;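 active means mean activation above the mean of DMSO-only wells plus 3 SD, cut at about 0.5% in these data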
# HTR2A ag conf: confirmation of mouse HTR2A serotonin receptor agonists. shares compounds with HTR2A ag. activation, % at 7.6 µM. 2,300 tested, 19% active. CHO-K1 PathHunter beta-arrestin recruitment, luminescence; DMSO 0%, 30 µM serotonin 100%;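 active means mean activation across triplicates above the hit threshold derived in the original primary screen, cut at about 15% in these data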
# * hit, by the source's call; . = not tested or not shown. A selection: hits, their analogues and other compounds. The true share with any hit is near 4.3%.
SMILES,B2AR ag,TAAR1 antagonist,HTR2A ag,MC4R barr agon,TAAR1 agonist,MC4R antag cAMP,OPRM1 ag,HTR2A ag conf
CC(C)(CO)C(O)C(=O)NCCCO (centres undefined),5,-17,18*,-1,2,-5,-1,0
C[C@H](CO)N1C[C@H](C)[C@@H](CN(C)S(=O)(=O)c2ccc(F)cc2)Oc2ncc(Br)cc2C1=O,.,4,.,.,3,.,.,.
Cc1ccc(C2(C)NC(=O)N(CC(=O)NCc3cccc(Cl)c3)C2=O)cc1 (centres undefined),6,-4,5,0,2,13,.,.
COc1ccc(CC(=O)N[C@@H]2c3cc(OC)c(OC)cc3C[C@H]2O)cc1,-1,1,18*,-1,0,2,-1,-3
COc1ccc(-n2nc(C(=O)NCC(=O)N3CCN(c4ccccn4)CC3)c3ccccc3c2=O)cc1,7,24,4,3,16,27,.,.
O=C(NNC(=O)c1ccco1)c1cccc(Br)c1,1,-10,15*,-2,3,1,0,0
Cc1cc(NC(=O)CSc2c3c(nc4ccccc24)CCC3)no1,-1,9,15*,1,1,5,-1,-5
Cn1nc(C(C)(C)C)cc1C(=O)N1CCCCC1c1cc(C(=O)NCc2cccnc2)no1 (centres undefined),.,-7,15*,1,1,0,0,1
COc1ccc(CCN2CC(C(=O)N(C)CCn3nc(C)cc3C)CCC2=O)cc1 (centres undefined),0,-25,-4,-1,2,-2,.,.
CCOC(=O)C(C(=O)OCC)C1N=C(N)N=C2Oc3ccccc3N21 (centres undefined),-1,-15,15*,0,7,2,0,0
CC1CCCN(C(=O)c2ccc3c(=O)n4nc(Nc5ccccc5)sc4nc3c2)C1 (centres undefined),.,9,-1,-2,2,7,.,.
O=C(Nc1nc2ccccc2s1)C1c2ccccc2Oc2ccccc21,6,14,-4,-1,7,17,.,.
CC(C)CC(NC(=O)OCc1ccccc1)C(=O)NCC(=O)NCC(=O)OCc1ccccc1 (centres undefined),.,-15,.,.,1,.,.,.
COc1ccccc1CNC(=O)C[C@H]1CC[C@@H]2[C@H](COC[C@H](O)CN2Cc2ccc3c(c2)OCO3)O1,.,-14,25*,.,2,.,-1,1
COc1ccccc1CNS(=O)(=O)c1c(C)nc2scc(C)n2c1=O,-1,-17,15*,0,1,10,0,1
Cc1noc(C)c1S(=O)(=O)NCc1ccc2c(c1)OCO2,9,-14,32*,-1,0,2,-1,-5
CCOC1=C2[C@H](c3ccccc3)N(S(=O)(=O)c3ccc(C)cc3)[C@H](C(C)C)[C@H]2C(C#N)(C#N)C(C#N)(C#N)C1,.,-16,.,.,1,.,.,.
O=C(Nc1ccccc1)C(=O)Nc1cccnc1,-4,-3,22*,1,5,5,0,-2
Cc1cccc(CCNC(=O)C2CCCN(S(=O)(=O)c3cnc[nH]3)C2)c1 (centres undefined),-2,-17,15*,0,2,10,-1,-5
Cc1ccc2c(c1)c1c3n2CCCNC3CCC1 (centres undefined),10,-10,1,0,4,-7,.,.
COc1ccc(NC(=O)CSc2nc3ccccc3c(=O)n2CCNC(C)=O)c(OC)c1,-6,-3,-4,-2,2,4,.,.
COC(=O)[C@]1(C)N[C@H](CN(C)C(=O)Nc2ccc(Cl)cc2)[C@@H]2C(=O)N(Cc3ccccc3)C(=O)[C@@H]21,9,1,18*,1,0,3,-1,2
O=C(CN1C(=O)c2cccnc2Oc2ccc(Cl)cc21)Nc1ccccc1F,4,-27,19*,-2,-2,9,0,3
COc1cccc(Cn2cnc(-c3ccccc3OC)c2-c2cccs2)c1,.,1,24*,.,0,.,-1,-7
O=C(O)CCNC(=O)/C(=C\c1ccco1)NC(=O)c1ccco1,-4,9,3,0,1,2,.,.
SMILES,B2AR ag,TAAR1 antagonist,HTR2A ag,MC4R barr agon,TAAR1 agonist,MC4R antag cAMP,OPRM1 ag,HTR2A ag conf
COC(=O)[C@H]1C[C@H](OC(=O)Nc2c(C)noc2C)[C@@]2(O)CN(S(=O)(=O)c3ccc(C)cc3)CC2[C@H]1C(=O)OC (some centres undefined),.,8,16*,-2,0,5,0,-2
COC(=O)[C@]12C[C@H](CC(=O)N3CCCCC3)C(=O)N(CCC3=CCCCC3)C1=C[C@H](COCc1ccccc1)O[C@@H]2C,.,-15,.,.,-2,.,.,.
C[C@@]12CC[C@@H](C3=C(CCC3)C1)N2c1ccccc1,.,-8,2,.,2,.,.,.
O=C(CSc1nnc(SCc2ccccc2)s1)N/N=C/c1c[nH]c2ccccc12,-1,0,3,1,5,10,.,.
C[C@@H]1ON(C)[C@H]2C[C@H]3c4[nH]c5ccccc5c4CCN3C[C@@H]12,.,-8,22*,2,1,3,0,13
O=C(/C=C/c1ccccc1Cl)N(c1ccccn1)C1CCCCC1,26,-18,16*,1,4,21,0,40*
Cc1cc2c3c(c1C)C1(C(=O)N3C(C)(C)CC2C)C(C#N)=C(N)Oc2cc(O)ccc21 (centres undefined),2,-6,25*,3,-1,17,-1,3
Cc1ccc(S(=O)(=O)NCCN(CCNS(=O)(=O)c2ccc(C)cc2)S(C)(=O)=O)cc1,-2,-6,24*,0,11,4,-1,-4
O=C(O)c1ccc(COc2ccccc2[N+](=O)[O-])o1,-7,-12,1,-2,3,-1,.,.
COc1ccccc1C(=O)Nc1ccc(S(=O)(=O)N2CCC(C)CC2)cc1,2,-19,-2,0,1,8,.,.
CCOC(CNC(=O)C(=O)Nc1cc2c3c(c1)CCC(=O)N3CCC2)OCC,-1,-1,-3,-1,2,5,.,.
Cc1ccc(SCCN2CCN(C)CC2)cc1,7,2,-10,0,-1,2,.,.
CCCC(=O)Nc1c(-c2ccccc2)c(=O)c(C)nn1-c1ccc(Cl)cc1,-1,-9,15*,-4,13,-8,-1,-3
O=C(CCC(=O)c1ccccc1)NCCc1c[nH]c2ccccc12,3,22,21*,-2,3,-8,-1,11
OCC[C@H]1C[C@H](O)[C@@H](O)[C@@]2(Cc3ccccc3CO2)O1,2,-1,17*,0,10,6,0,1
